From PubChem BioAssay
SENP7 block – blocks the human protease SENP7 | recombinant SENP7, Z-RLRGG-aminoluciferin luminescence, 40 min | Q9BQF6 | inhibition, % at 5 µM | 1.5% of 330,000 active;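 active = inhibition above about 50% at the single test dose, limit read from the data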
SENP8 block-1 – blocks the human protease SENP8; AID 2540; inhibition, % at 10 µM; 1.2% of 330,000 active; purified SENP8, Z-RLRGG-aminoluciferin cleavage, luminescence; Q96LD8; in the data active = inhibition above about 50%
SENP1 FRET inh – blocks the human SENP1 SUMO protease catalytic domain. Q9P0U3. recombinant SENP1 catalytic domain, CyPet-SUMO1-YPet FRET cleavage. inhibition, % at 10 µM. 0.21% of 360,000 active. AID 624204;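 active = inhibition at least 30% at 10 µM, raw YFP signal under a set limit, fluorescence ratio 0.5 to 1.5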
Target sequence (Q9P0U3 419-644 limits assumed): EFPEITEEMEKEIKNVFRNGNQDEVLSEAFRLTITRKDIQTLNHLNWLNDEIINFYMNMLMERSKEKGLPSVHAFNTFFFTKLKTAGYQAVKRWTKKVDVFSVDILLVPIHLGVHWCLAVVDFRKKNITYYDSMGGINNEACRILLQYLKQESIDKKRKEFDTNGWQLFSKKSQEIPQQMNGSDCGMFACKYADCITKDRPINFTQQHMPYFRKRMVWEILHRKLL
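Test system: human SENP1 catalytic domain; medium: Tris pH 8 buffer plus EDTA, NaCl, BME, BSA, NP40, catalase; incubation: 50 min reaction at room temperature; technique: FRET, CFP and YFP emission; controls: no-enzyme low control and enzyme-plus-DMSO high control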
SENP8 block-2 – SENP8 (human) protease inhibition; 0.64% of 360,000 active; recombinant SENP8, Nedd8 substrate fluorescence; Q96LD8; inhibition, % at 20 µM; AID 602440; in the data active = inhibition mostly above about 40%, no sharp cut-off; inactive = mostly below about 27%
SENP6 inh – SENP6 protease inhibition | Q9GZR1 | Recombinant SENP6 catalytic domain, aminoluciferin luminescence | inhibition, % at 10 µM | 1.8% of 330,000 active | AID 2599;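 active = inhibition above about 50% at the single tested dose, limit read from the data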
Target sequence (Q9GZR1 628-1112 limits assumed): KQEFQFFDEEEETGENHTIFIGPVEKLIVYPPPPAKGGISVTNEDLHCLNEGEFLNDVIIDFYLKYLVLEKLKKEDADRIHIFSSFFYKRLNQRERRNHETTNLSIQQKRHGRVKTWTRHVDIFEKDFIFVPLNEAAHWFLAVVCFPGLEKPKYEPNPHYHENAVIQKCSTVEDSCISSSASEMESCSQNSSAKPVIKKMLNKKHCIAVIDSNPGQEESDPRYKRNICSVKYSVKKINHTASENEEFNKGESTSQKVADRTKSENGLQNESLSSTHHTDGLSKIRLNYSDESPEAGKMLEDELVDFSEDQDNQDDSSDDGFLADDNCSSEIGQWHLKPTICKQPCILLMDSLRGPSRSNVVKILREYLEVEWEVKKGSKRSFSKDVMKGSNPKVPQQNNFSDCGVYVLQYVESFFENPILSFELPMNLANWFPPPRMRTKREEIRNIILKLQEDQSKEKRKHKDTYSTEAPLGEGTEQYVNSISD
SENP8 confirm – confirmation of human SENP8 protease inhibitors; shares compounds with SENP7 block; Recombinant SENP8, Z-RLRGG-aminoluciferin luminescence, 60 min; inhibition, % at 12.5 µM; 40% of 6,200 active;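 active = mean inhibition across replicates above about 50%, limit read from the data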
SENP6 confirm – confirmation of human SENP6 protease inhibitors | shares compounds with SENP7 block | recombinant SENP6, Z-RLRGG-aminoluciferin luminescence | inhibition, % at 12.5 µM | 58% of 6,200 active | AID 488915
SENP7 conf – confirmation of human SENP7 protease inhibitors; recombinant SENP7, Z-RLRGG-aminoluciferin luminescence, 40 min; shares compounds with SENP7 block; AID 488917; inhibition, % at 12.5 µM; 69% of 6,200 active
Casp3 SENP sel – caspase-3 inhibition (SENP selectivity assay) | shares compounds with SENP7 block | purified caspase-3, Z-DEVD-aminoluciferin luminescence, 60 min | inhibition, % at 12.5 µM | 60% of 6,200 active | AID 488918;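 active = mean inhibition above about 50%, limit read from the data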
SENP luc ctr – counter-screen for SENP inhibitors: luminescence interference. Pre-incubated SENP8/Z-RLRGG-aminoluciferin, luciferase luminescence interference. shares compounds with SENP7 block. inhibition, % at 12.5 µM. 39% of 6,200 active;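 active = mean inhibition above about 50% when retested at one dose, limit read from the data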
Each line names hits and unclear results; the compound was inactive in the other large screens (follow-up assays come after a bar, where shown). In the library only some 2.5% were active in any assay of this set; here they are far more common.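 The calls were made as follows, unless noted: active = mean inhibition above about 50% in the one-dose retest (limit read from the data); inactive = the rest.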

OCc1ccc(N=Nc2ccccc2)cc1	SENP7 block 54.9 | SENP8 confirm inactive | SENP6 confirm inactive | SENP7 conf 73.5 | Casp3 SENP sel 51.7 | SENP luc ctr 53.2
CCc1ccc(NC(=O)c2cnn3ccccc23)cc1	SENP7 block 94.7, SENP8 block-1 88.8, SENP6 inh 90.7 | SENP8 confirm 93.2 | SENP6 confirm 94.0 | SENP7 conf 100.6 | Casp3 SENP sel 92.6 | SENP luc ctr 93.5
CCOc1ccccc1C(=O)Nc1nnc(SCC(=O)N2CCCC2)s1	none (no result: SENP7 block, SENP8 block-1, SENP6 inh)
Fc1ccccc1NC(=S)Nc1cccc2cnccc12	SENP7 block 78.1, SENP8 block-1 87.4, SENP6 inh 91.8 | SENP8 confirm inactive | SENP6 confirm inactive | SENP7 conf inactive | Casp3 SENP sel inactive | SENP luc ctr inactive
CCc1sc(C(=O)Nc2nccs2)cc1C	SENP7 block 80, SENP8 block-1 68, SENP6 inh 80 | SENP8 confirm 83 | SENP6 confirm 81 | SENP7 conf 96 | Casp3 SENP sel 79 | SENP luc ctr inactive
Cc1cccnc1NC(=O)c1cc2ccccc2oc1=O	SENP7 block 91 | SENP8 confirm 53 | SENP6 confirm 52 | SENP7 conf 80 | Casp3 SENP sel 68 | SENP luc ctr inactive
C[C@]12CC[C@@H]3c4ccc(O)cc4CC[C@H]3[C@@H]1CC[C@@H]2O	none
Cc1ccc(C=Nc2ccccc2C#N)s1	SENP8 block-1 67, SENP6 inh 83 | SENP8 confirm inactive | SENP6 confirm 67 | SENP7 conf 87 | Casp3 SENP sel 72 | SENP luc ctr 62
CCOc1cc(N2CCOCC2)c(OCC)cc1NC(=O)CN1C(=O)NC(C)(c2ccc(OC)cc2)C1=O (stereo unspecified)	none (no result: SENP7 block, SENP8 block-1, SENP6 inh)
COC1=CC(=NCl)C=CC1=NCl	SENP8 block-2 76 (no result: SENP7 block, SENP8 block-1, SENP6 inh)
c1ccc(CSc2nc3ccccc3[nH]2)cc1	SENP7 block 76.9, SENP8 block-1 68.9 | SENP8 confirm 61.8 | SENP6 confirm 72.4 | SENP7 conf 93.5 | Casp3 SENP sel 79.8 | SENP luc ctr inactive
Cc1cc(=O)oc2cc(NC(=O)C(C)N3C(=O)C4CCCCC4C3=O)ccc12 (stereo unspecified)	none
N#Cc1cnc(NN)nc1	none
CCOC(=O)c1sc(NC(=O)c2ccc3ncsc3c2)nc1C	SENP7 block 59 | SENP8 confirm inactive | SENP6 confirm inactive | SENP7 conf inactive | Casp3 SENP sel inactive | SENP luc ctr inactive
CSc1cccc(NC(=O)c2cnn3ccccc23)c1	SENP7 block 71.1, SENP6 inh 76.1 | SENP8 confirm 72.5 | SENP6 confirm 70.1 | SENP7 conf 90.7 | Casp3 SENP sel 64.8 | SENP luc ctr 71.7
Brc1ccc(-c2nc(-c3ccncc3)no2)cc1	SENP7 block 73.0 | SENP8 confirm inactive | SENP6 confirm inactive | SENP7 conf inactive | Casp3 SENP sel inactive | SENP luc ctr inactive
CCc1nnc(NC(=O)c2cc3ccccc3oc2=O)s1	none
CSc1cccc(NC(=O)Cn2cccc2)c1	none
Fc1ccc(-c2cnn3c(-c4ccncc4)ccnc23)cc1	none
O=C(Nc1c(-c2ccccc2)[nH][nH]c1=O)c1ccc(-c2ccccc2)cc1	none (no result: SENP7 block, SENP8 block-1, SENP6 inh)
COc1ccc(/C=C2\N=C3CCCCCN3C2=O)cc1OC	none
Oc1cccc(/C=N/N(Cc2ccccc2)c2ccccc2)c1	none
O=[N+]([O-])c1ccccc1N=Nc1c(O)[nH]c2ccc(F)cc12	none (no result: SENP7 block, SENP8 block-1, SENP6 inh)
Cc1ccc(C(=O)c2c(C)oc3c2C(=O)C(=O)c2ccccc2-3)cc1	SENP7 block 51, SENP8 block-2 106 | SENP8 confirm inactive | SENP6 confirm 57 | SENP7 conf inactive | Casp3 SENP sel inactive | SENP luc ctr inactive
COc1cccc(C(=O)Nc2ccc(F)cc2F)c1	none
C/C(CC(=O)NC1CCCC1)=N\NC(=O)c1ccc([N+](=O)[O-])c(Cl)c1	none (no result: SENP7 block, SENP8 block-1, SENP6 inh)
O=C(O)c1cc([N+](=O)[O-])ccc1NCCCc1ccccc1	SENP8 block-1 68, SENP6 inh 74 | SENP8 confirm 75 | SENP6 confirm 69 | SENP7 conf 73 | Casp3 SENP sel 52 | SENP luc ctr 71
CCOC(=O)Nc1cccc(NC(=O)c2cc(OC)cc(OC)c2)c1	SENP7 block 71, SENP6 inh 64 | SENP8 confirm 74 | SENP6 confirm 70 | SENP7 conf 88 | Casp3 SENP sel 76 | SENP luc ctr 74
COc1cccc(/C=N/Nc2ncnc(N)c2[N+](=O)[O-])c1OC	SENP7 block 71.9, SENP6 inh 68.3 | SENP8 confirm inactive | SENP6 confirm inactive | SENP7 conf 64.4 | Casp3 SENP sel 77.0 | SENP luc ctr inactive
COc1ccc(-c2cc(C(=O)Nc3cccc(O)c3)no2)cc1	SENP7 block 98.8, SENP8 block-1 92.6, SENP6 inh 97.4 | SENP8 confirm 93.0 | SENP6 confirm 94.0 | SENP7 conf 100.8 | Casp3 SENP sel 95.3 | SENP luc ctr 56.8
COc1ccc(C(=O)Nc2ccc(NC(=O)C3CC3)nc2)cc1	none
O=C(c1ccc(Cl)c(S(=O)(=O)N2CCOCC2)c1)N1CCCCCC1	none
O=C(Nc1ccc2c(c1)CCCN2C(=O)c1ccccc1)c1ccccc1Br	none
CCc1ccc(NC(=O)c2noc3c2CCC3)cc1	SENP7 block 60.0, SENP8 block-1 70.3, SENP6 inh 88.0 | SENP8 confirm 79.7 | SENP6 confirm 80.1 | SENP7 conf 96.5 | Casp3 SENP sel 84.1 | SENP luc ctr 81.4
COc1ccc2oc(=N)c(C(=O)Nc3ccccc3)cc2c1	SENP7 block 72, SENP6 inh 62 | SENP8 confirm inactive | SENP6 confirm inactive | SENP7 conf 69 | Casp3 SENP sel 57 | SENP luc ctr inactive
CCOC(=O)c1c2c3c(cccc3n(C)c1=O)C(=O)c1ccccc1-2	none
Cc1nc(SCC(=O)Nc2nc3ccccc3s2)c(C#N)c(C)c1C	none
COc1cccc(NC(=O)N2CCc3ccccc3C2)c1	SENP7 block 53.4, SENP6 inh 53.4 | SENP8 confirm inactive | SENP6 confirm inactive | SENP7 conf 79.7 | Casp3 SENP sel 69.7 | SENP luc ctr 56.4
